Assay outcomes from PubChem.
V1aR counter: activates human V1a receptor in oxytocin agonist counter-screen; P37288; CHO-V1R cells, Fluo-8 calcium fluorescence, agonist mode; 0% DMSO, 100% 3 nM vasopressin; activation, % at 3 µM; 320,000 compounds, 0.25% hits; AID 2797;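 active = activation above the mean activation of all tested compounds plus 3 SD, per screening run, cut at about 20% in these data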;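 note: signal is peak over basal fluorescence ratio across a 100 second FLIPR read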
OXTR potentiate: human OXTR potentiation; P30559; CHO-OTR cells, Fluo-8 calcium fluorescence, potentiator mode; 0% = oxytocin EC15, 100% = EC100; activation, % at 3 µM; 320,000 compounds, 0.061% hits; AID 2445;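 active = activation above that plate's cutoff, the mean activation of tested compounds plus 3 SD, cut at about 6.6% in these data, passing the limit was not always enough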;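 note: 100% uses oxytocin at 75 nM as the full agonist control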
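Replication – single well per compound, singlicate · Assay system – CHO cell line stably expressing human OTR · Timing – 6 min pre-incubation, 100 s read · Measure – normalized max/min fluorescence ratio, % activation · Doses – 3.0 µM, one dose · Detection – Fluo-8 calcium dye fluorescence · Probe or stimulus – oxytocin near EC15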
OXTR ag: human OXTR agonism; AID 2435; 320,000 compounds, 0.32% hits; activation, % at 3 µM; CHO-OTR cells, Fluo-8 calcium fluorescence; normalized: DMSO 0%, oxytocin 100%;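 active = activation above the mean of all tested compounds plus 3 SD, cutoff set per screening run, cut at about 20% in these data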;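 note: peak over basal fluorescence ratio from a 100 s FLIPR kinetic read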
TRPN1 ag: agonists of zebrafish TRPN1 channel | HEK293 zebrafish TRPN1-YFP, Fluo-8 calcium fluorescence; 100% = response to 87 µM carbachol | activation, % at 3 µM | 220,000 compounds, 0.18% hits | AID 1424;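 active = activation above its plate's cutoff, the mean activation of test wells on that plate plus 3 SD, cut at about 19% in these data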;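 note: 0% = DMSO alone and 100% = 87 µM carbachol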
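Material – zebrafish TRPN1-YFP in HEK293 cells · Doses – 3 µM single point · Schedule – dye 1 h 37 °C plus 30 min RT · Signal – Fluo-8 calcium fluorescence, excitation 470-495 nm, emission 515-575 nm · Read-out – % activation versus carbachol response · Control set – carbachol high, DMSO low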
TRPML3 agonist: human mucolipin-3 channel agonism; activation, % at 3 µM; 220,000 compounds, 0.29% hits; AID 1448; HEK293 TRPML3-YFP, Fluo-8 calcium fluorescence; 100% = the carbachol control signal;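 active = activation above its plate's cutoff, the mean activation of the plate's test wells plus 3 SD, cut at about 12% in these data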;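 note: 0% = DMSO only wells and 100% = carbachol wells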
Target sequence (Q8TDD5 whole entry, looked up): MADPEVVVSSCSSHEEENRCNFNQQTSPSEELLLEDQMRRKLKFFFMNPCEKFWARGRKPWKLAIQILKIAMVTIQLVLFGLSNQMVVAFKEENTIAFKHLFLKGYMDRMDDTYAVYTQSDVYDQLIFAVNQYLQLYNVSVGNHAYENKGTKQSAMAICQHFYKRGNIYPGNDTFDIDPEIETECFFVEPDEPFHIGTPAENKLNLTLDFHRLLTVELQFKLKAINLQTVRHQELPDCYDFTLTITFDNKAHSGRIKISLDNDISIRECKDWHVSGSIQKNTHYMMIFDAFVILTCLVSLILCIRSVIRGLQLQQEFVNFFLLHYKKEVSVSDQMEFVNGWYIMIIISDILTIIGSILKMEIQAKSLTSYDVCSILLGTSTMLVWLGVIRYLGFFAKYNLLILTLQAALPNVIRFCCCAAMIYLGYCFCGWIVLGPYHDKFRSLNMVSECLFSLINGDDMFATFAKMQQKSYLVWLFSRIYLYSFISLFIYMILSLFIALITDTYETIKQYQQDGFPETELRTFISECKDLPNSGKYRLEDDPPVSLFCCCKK
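system = HEK293 cells stably carrying human TRPML3-YFP | doses = one concentration, 3 µM nominal, 0.3% DMSO | timing = dye loading 1 h 37 °C then 30 min ambient, 125 s read | detection = Fluo-8 calcium dye fluorescence, ex 470-495, em 515-575 nm | benchmarks = high control carbachol 87 µM, low control DMSO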
The depositor's hits bear a star; x = not tested or not shown. A selection: hits, their analogues and other compounds. The true share with any hit is near 0.55%.

SMILES	V1aR counter	OXTR potentiate	OXTR ag	TRPN1 ag	TRPML3 agonist
CC(C)(C)CC(=O)Nc1nnc(C(F)(F)F)s1	-1.0	-16.6	-1.4	0.0	0.4
Cc1ccc(-c2oc3ccccc3c(=O)c2O)cc1	5.5	-9.6	6.6	0.1	-0.6
c1cc2c3c(cccc3c1)NC1(CCCCCC1)N2	0.8	-8.5	-0.2	-1.5	0.5
CN(C)/C=C1\C=C2C(=O)c3ccccc3N2C1=O	95.2*	-21.8	436.2*	729.2*	357.4*
NS(=O)(=O)c1ccc(NCCCn2ccnc2)c([N+](=O)[O-])c1	0.2	-4.8	0.3	x	x
CC(C)c1ccc(/C=C2\SC(=O)N(CC(=O)NC3C=CS(=O)(=O)C3)C2=O)cc1 (stereo unspecified)	9.8	-6.9	10.4	x	x
O=C(Nc1ccccc1C(=O)Nc1nnc(C(F)(F)F)s1)c1ccccc1Cl	11.7	-14.3	9.9	23.0*	13.2*
O=c1c(O)c(-c2cccs2)oc2ccccc12	58.8*	-9.1	34.8*	25.8*	16.1*
O=C(c1ccc(S(=O)(=O)Nc2ccccc2)cc1)N1CCCC(C(F)(F)F)C1 (stereo unspecified)	43.2*	-16.3	36.1*	x	x
O=C1c2ccccc2C(=O)N1Cc1ccc2c(c1)OCO2	-0.1	-5.8	-0.2	-1.1	-0.4
C=CCn1c(SCC)nc(O)cc1=O	60.0*	-5.4	28.7*	0.6	0.8
CCN(CC)CCCNC(=O)C1CCN(C(=O)c2oc3cc4sc(N(C)C)nc4cc3c2C)CC1	0.0	-3.5	-0.2	x	x
COc1ccccc1NC(=S)NC(=O)Cc1ccc(Cl)cc1	32.7*	-19.8	21.8*	x	x
Nc1nc(C2CC2)c(Sc2sc(N)nc2C2CC2)s1	25.1*	-22.4	24.6*	1.2	1.1
Cc1ccc(C(=O)NNC(=S)NC(=O)c2ccc(Cl)cc2)cc1	81.4*	-13.1	91.3*	142.8*	83.0*
COc1cc(OC)c(-c2c3cc(O)c(=O)cc-3oc3cc(O)c(O)cc23)cc1OC	389.2*	-11.9	389.9*	291.0*	206.0*
CC(C)CCNC(=O)NC(=O)CSc1ncccn1	-1.0	-19.8	-0.7	0.6	0.5
Cc1onc(-c2ccccc2)c1C(=O)NNC(=S)NC(=O)c1ccc(Br)cc1	65.8*	-11.4	73.1*	23.4*	11.0
CCOC(=O)Cn1c(=O)oc2cc(S(=O)(=O)Nc3ccc(F)cc3)ccc21	33.0*	-10.4	36.0*	19.1*	6.7
CCN(CC)c1ccc(/C=C(\C#N)C(=O)c2ccc(Br)cc2)cc1	69.9*	-11.1	133.0*	10.4	5.6
Cc1noc(C)c1NC(=O)Nc1ccc2c(c1)C(=O)N([C@H](C)CO)C[C@H](C)[C@H](CN(C)C)O2	0.5	5.8	0.1	x	x
Oc1ccc(C[C@H]2CNCCN2CCC23CC4CC(CC(C4)C2)C3)cc1	2.8	-1.5	6.8	x	x
CCN1CCN(C(=O)C(Cc2ccccc2)NC(=O)c2ccc(Cl)c(S(=O)(=O)N(C)C)c2)CC1 (stereo unspecified)	0.6	-5.2	0.5	x	x
O=C1NC(=S)S/C1=C\C=C\c1ccc([N+](=O)[O-])o1	x	x	x	20.9*	11.0
Cc1nc(C(=O)NC2CCCCC2)sc1C1(C)CC(c2cccnc2)=NO1 (stereo unspecified)	2.4	3.6	4.0	x	x
COc1ccc(C2C=C(c3cccs3)Nc3nc(CCCO)nn32)cc1 (stereo unspecified)	51.0*	-3.5	47.5*	3.4	1.2
